NTR1 ag – NTR1 (human) agonism; activation, % at 20 µM; NTR1-U2OS beta-arrestin-GFP spot imaging, agonist mode; actives 0.17% (n = 330,000);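 active = activation at or above 40% of the spot to cytoplasm intensity ratio, with at least 20 cells analyzed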
Target sequence (P30989 whole entry, looked up): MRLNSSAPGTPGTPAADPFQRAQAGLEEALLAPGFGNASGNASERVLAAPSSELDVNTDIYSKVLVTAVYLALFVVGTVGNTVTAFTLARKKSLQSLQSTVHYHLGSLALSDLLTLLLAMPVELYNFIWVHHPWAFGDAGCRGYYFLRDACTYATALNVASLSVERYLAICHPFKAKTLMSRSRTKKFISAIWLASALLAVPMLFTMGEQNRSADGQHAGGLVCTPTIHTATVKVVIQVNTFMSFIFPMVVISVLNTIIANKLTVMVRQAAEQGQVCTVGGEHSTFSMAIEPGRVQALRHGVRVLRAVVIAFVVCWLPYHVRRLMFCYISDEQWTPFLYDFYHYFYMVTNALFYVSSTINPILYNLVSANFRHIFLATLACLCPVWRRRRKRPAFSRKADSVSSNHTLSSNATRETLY
OX1R antag-1 – antagonists of human orexin 1 receptor; CHO/OX1R cells, Fluo-8 calcium fluorescence, orexin A; actives 0.43% (n = 330,000); O43613; inhibition, % at 5 µM; AID 434989;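 active = inhibition above its plate's threshold, mean inhibition of all tested compounds on the plate plus 3 SD, cut at about 37% in these data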
CHO parental Ca – counter-screen: ATP calcium response change in parental CHO cells | parental CHO-K1, ATP-induced calcium, Fluo-8 fluorescence | inhibition, % at 5.6 µM | actives 0.63% (n = 330,000);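 active = inhibition above that plate's mean sample inhibition plus 3 SD, cut at about 26% in these data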
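Material – parental CHO cells · Reagent – ATP stimulus · Compound – single nominal dose of 5.6 µM per compound · Detection – Fluo-8 fluorescence · Read-out basis – percent inhibition of calcium signal · Controls – ATP-challenged DMSO wells low, unchallenged DMSO wells high · Repeats – no replicates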
TAAR1 antag – antagonists of human TAAR1 | Q96RJ0 | actives 1.5% (n = 360,000) | inhibition, % at 3 µM | CHO RD-HGA16 TAAR1, Fluo-8 calcium fluorescence, antagonist;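 active = inhibition above a per-plate cutoff, the mean inhibition of test compounds on that plate plus 3 SD, cut at about 49% in these data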
Target sequence (Q96RJ0 whole entry, looked up): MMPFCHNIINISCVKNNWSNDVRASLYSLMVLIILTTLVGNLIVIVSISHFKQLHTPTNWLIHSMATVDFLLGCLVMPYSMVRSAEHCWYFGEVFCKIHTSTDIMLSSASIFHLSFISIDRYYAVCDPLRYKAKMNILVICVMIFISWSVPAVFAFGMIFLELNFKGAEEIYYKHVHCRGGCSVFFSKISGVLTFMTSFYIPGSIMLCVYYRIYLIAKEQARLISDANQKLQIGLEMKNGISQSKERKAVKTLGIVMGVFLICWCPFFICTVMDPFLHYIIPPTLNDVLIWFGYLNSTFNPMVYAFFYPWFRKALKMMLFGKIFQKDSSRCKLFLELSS
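Test system: RD-HGA16 CHO cells with stable hTAAR1 and Gα16 / Probe or stimulus: EC80 β-phenethylamine stimulus / Times: seeding 17-24 h prior, 75-min 37 °C, 30-min RT dye loading / Detection: Fluo-8 calcium-sensitive fluorescence / Read-out basis: % inhibition scaled between DMSO and EC80 PEA controls / Repeats: singlicate, one well per test compound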
TAAR1 agonist – human TAAR1 agonism | Q96RJ0 | CHO RD-HGA16 TAAR1, Fluo-8 calcium fluorescence; vehicle wells 0%, saturating PEA agonist 100% | activation, % at 3 µM | actives 0.99% (n = 360,000) | AID 624467;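 active = activation above the mean activation of all test compounds in the run plus 3 SD, cut at about 38% in these data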
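Test system: RD-HGA16 (CHO) cells co-expressing Gα16 and hTAAR1; dosing: one-point dosing at 3 µM (nominal); timing: 17-24 h seeding, 75 min 37 °C dye, 30 min RT; signal: kinetic Fluo-8 calcium fluorescence; read-out basis: % activation relative to PEA EC100 response; controls: DMSO and PEA EC100; replicates: n 1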
OX1R antag-2 – blocks the human orexin 1 receptor. inhibition, % at 6.6 µM. actives 1.8% (n = 330,000). OX1R-expressing cells, FRET antagonist read-out; in the data active = inhibition mostly above about 38%, no sharp cut-off; inactive = mostly below about 40%
TAAR1 ag confirm – human TAAR1 agonism, confirmed | shares compounds with TAAR1 agonist | CHO RD-HGA16 TAAR1, Fluo-8 calcium fluorescence; scaled: DMSO 0%, maximal phenethylamine 100% | activation, % at 3 µM | actives 82% (n = 2,400);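 active = activation above a cutoff set at the run's mean compound activation plus 3 SD, cut at about 39% in these data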
Ga16 ag counter – counter-screen for TAAR1 agonists: nonselective agonists in parental cells; CHO-Ga16 parental, Fluo-8 calcium fluorescence; normalized to maximal ATP response, DMSO zero; AID 651787; actives 50% (n = 2,400); activation, % at 3 µM; shares compounds with TAAR1 agonist;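 active = activation above the run cutoff, the mean activation over all tested wells plus 3 SD, cut at about 12% in these data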
TAAR1 desensitize – counter-screen for human TAAR1 agonists: agonists that desensitize TAAR1; shares compounds with TAAR1 agonist; CHO RD-HGA16 hTAAR1, Fluo-8 calcium, beta-PEA response inhibition; inhibition, % at 3 µM; actives 46% (n = 2,400); AID 651951;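 active = inhibition above the run cutoff, the mean inhibition of all test compounds plus 3 SD, cut at about 49% in these data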;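 note: beta-PEA stimulus applied at its EC80; loss of beta-PEA calcium signal after compound pretreatment read as receptor desensitization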
Ga16 antag count – counter-screen for TAAR1 agonists: nonselective Ga16 antagonists; shares compounds with TAAR1 agonist; CHO-Ga16 ATP-induced calcium, Fluo-8 fluorescence; inhibition, % at 3 µM; actives 39% (n = 2,400); AID 651952;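 active = inhibition above the plate's mean compound inhibition plus 3 SD, computed per plate, cut at about 22% in these data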
Of the large screens only hits and unclear results are named; the others gave an inactive call (follow-up assays come after a bar, where shown). Hits are enriched below; roughly 4% of the tested compounds scored in any of these assays.

CCc1nc(NC(=O)Cc2csc(C)n2)sc1C(=O)OC	none
CC(C)(C)CC(C)(C)NCC(O)COc1ccc2c(c1)CCC2 (stereo unspecified)	TAAR1 agonist 56 | TAAR1 ag confirm inactive | Ga16 ag counter 12 | TAAR1 desensitize inactive | Ga16 antag count inactive
Cc1cc(C)nc(N2CCCC(C(=O)NCCc3ccccc3F)C2)n1 (stereo unspecified)	TAAR1 agonist 44.7 | TAAR1 ag confirm 75.7 | Ga16 ag counter inactive | TAAR1 desensitize inactive | Ga16 antag count inactive
CC(C)N(Cc1ccccc1)C(=O)CN1C(=O)NC2(CCCC2)C1=O	none
CN(CCc1ccccn1)C1CC(=O)N(c2ccc(Cl)cc2)C1=O (stereo unspecified)	TAAR1 agonist 68 | TAAR1 ag confirm inactive | Ga16 ag counter inactive | TAAR1 desensitize inactive | Ga16 antag count inactive
Cc1ccsc1/C=N/NC(=O)Cn1nc(C)c([N+](=O)[O-])c1C	TAAR1 agonist 45 | TAAR1 ag confirm 72 | Ga16 ag counter inactive | TAAR1 desensitize 55 | Ga16 antag count inactive
CCOC(=O)[C@]12CCC=C1N(Cc1ccco1)C(=O)[C@H](CC(=O)NCCc1ccccc1OC)C2	TAAR1 agonist 62.2 (no result: NTR1 ag, OX1R antag-1, CHO parental Ca, OX1R antag-2) | TAAR1 ag confirm 69.0 | Ga16 ag counter inactive | TAAR1 desensitize inactive | Ga16 antag count inactive
CCOc1ccc(C=NCC(O)c2ccccc2)cc1 (stereo unspecified)	TAAR1 antag 75.8, TAAR1 agonist 93.7 | TAAR1 ag confirm 105.7 | Ga16 ag counter inactive | TAAR1 desensitize 88.4 | Ga16 antag count inactive
COc1cc(C(=O)Nc2nc(-c3cc(C)ccc3C)c(C)s2)ccc1OCC(=O)Nc1ccc(F)cc1	none
O=S(=O)(Cc1ccccc1)CS(=O)(=O)Cc1ccccc1	none (no result: NTR1 ag, OX1R antag-1, CHO parental Ca, OX1R antag-2)
O=C1CC(O)(C(F)(F)F)Oc2c1ccc1ccccc21 (stereo unspecified)	TAAR1 agonist 76.2 | TAAR1 ag confirm 74.8 | Ga16 ag counter 69.9 | TAAR1 desensitize inactive | Ga16 antag count 39.2
CCCCOc1ccccc1C(=O)NNC(=S)NC(=O)c1ccccc1[N+](=O)[O-]	TAAR1 agonist 85.3 | TAAR1 ag confirm 42.9 | Ga16 ag counter 42.6 | TAAR1 desensitize inactive | Ga16 antag count 40.6
C[C@@H](NC(=O)[C@@H]1Cc2ccccc2CN1C(=O)OC(C)(C)C)C(=O)NCC1CCCO1 (stereo partly specified)	none
O=C(/C=C/c1ccco1)N1CCCC(c2ccccc2)C1 (stereo unspecified)	TAAR1 agonist 48.7 | TAAR1 ag confirm inactive | Ga16 ag counter inactive | TAAR1 desensitize inactive | Ga16 antag count inactive
CCc1cccc(NC(=O)COC(=O)/C=C/c2cccs2)c1	none
CCCCC1Cc2[nH][nH]c(=O)c2C(c2ccc(Cl)cc2)O1 (stereo unspecified)	none (no result: NTR1 ag, OX1R antag-1, CHO parental Ca, OX1R antag-2)
Cc1c(NC(=O)CN2C(=O)NC(C)(c3ccc(OC(F)F)cc3)C2=O)c(=O)n(-c2ccccc2)n1C (stereo unspecified)	none
CCCCCCCCN1C(=O)[C@H](CC(=O)NCCc2ccccc2OC)C[C@@]2(C(=O)OCC)CCC=C12	TAAR1 agonist 58.6 (no result: NTR1 ag, OX1R antag-1, CHO parental Ca, OX1R antag-2) | TAAR1 ag confirm 79.5 | Ga16 ag counter inactive | TAAR1 desensitize inactive | Ga16 antag count inactive
Cc1ccccc1NS(=O)(=O)c1ccc(C(=O)N2CCCC2)cc1	none
CC(=O)c1c(C)[nH]c(C(=O)OCC(=O)NCc2ccc(Cl)cc2)c1C	none
Cc1ccc(NC(=O)c2ccc3nsnc3c2)c(Cl)c1	TAAR1 agonist 57.1 | TAAR1 ag confirm inactive | Ga16 ag counter inactive | TAAR1 desensitize inactive | Ga16 antag count inactive
C=CCn1c(O)c(C2=c3ccccc3=NC2=O)c2ccccc21	TAAR1 agonist 64 | TAAR1 ag confirm 63 | Ga16 ag counter 38 | TAAR1 desensitize 68 | Ga16 antag count 52
Cc1nn(CC(=O)N/N=C/c2cccs2)c(C)c1[N+](=O)[O-]	TAAR1 agonist 57 | TAAR1 ag confirm 80 | Ga16 ag counter inactive | TAAR1 desensitize 72 | Ga16 antag count inactive
Cn1c(CNC(=O)C2CCCCC2)cc2cc(Cl)ccc21	TAAR1 antag 70, TAAR1 agonist 65 | TAAR1 ag confirm inactive | Ga16 ag counter inactive | TAAR1 desensitize inactive | Ga16 antag count inactive
O=C(NC(=S)Nc1ccc(N2CCCC2)cc1)c1ccc(F)cc1	none
OC(c1ccccc1)(C1CCCCC1)C(CN1CCOCC1)c1ccccc1 (stereo unspecified)	TAAR1 agonist 51.6 | TAAR1 ag confirm 59.1 | Ga16 ag counter 33.4 | TAAR1 desensitize inactive | Ga16 antag count inactive
N#CC1(Nc2cccc(Br)c2)C(=O)Nc2ccccc21 (stereo unspecified)	TAAR1 agonist 83.3 | TAAR1 ag confirm 54.4 | Ga16 ag counter 32.3 | TAAR1 desensitize 51.9 | Ga16 antag count 41.7
CNC(=O)COC(=O)c1c2c(nc3ccccc13)CCC2	none
Cc1cccc(OCC(=O)N(Cc2ccc(N(C)C)cc2)C2CCS(=O)(=O)C2)c1 (stereo unspecified)	none
COc1ccc(CCCC(=O)NCCc2ccccc2)cc1	none (no result: OX1R antag-1, CHO parental Ca, OX1R antag-2)
COc1cccc(CNC(=O)[C@H]2CCCN2C(=O)[C@H]2CCCN2C(=O)c2cccc3ccccc23)c1	none (no result: NTR1 ag, OX1R antag-1, CHO parental Ca, OX1R antag-2)
